GRIN3A LBD mod – modulates the human NR3A ligand-binding domain | hit rate 2.5% among 340,000 | Tm shift relative to glycine control, % at 25 µM | NR3A LBD differential scanning fluorimetry, Tm shift; 0% = protein alone, 100% = glycine-bound protein | AID 1259313;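 active = melting temperature shift of at least 10% of the positive control shift, at one fixed dose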
UCH37 DUB inh – human UCH37 deubiquitinating enzyme inhibition; Q9Y5K5; purified proteasome/UCH37, Ub-AMC cleavage fluorescence; inhibition, % (no concentration beside the values); hit rate 0.33% among 330,000; AID 588478;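 active = mean inhibition over replicate wells above about 20%, limit read from the data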
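Material: human UCH37 enzyme supplied as purified proteasome complex. Measure: % inhibition of Ub-AMC cleavage fluorescence. Medium: pH 7.4 Tris-HCl (50 mM) with ovalbumin, ATP-MgCl2, DTT. Times: 30 min preincubation with enzyme, 25 min cleavage at room temperature. Detection: AMC fluorescence intensity at 355/460 nm.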
PAFAH1B2 FP inh – inhibitors of human PAFAH1B2; recombinant PAFAH1B2, FP-rhodamine activity probe, fluorescence polarization; inhibition, % at 3.39 µM; hit rate 1.2% among 340,000; AID 492953;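 active = inhibition above the mean of all tested compounds plus 3 SD, cut at about 24% in these data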
PAFAH2 FP inh – PAFAH2 (human) inhibition | Q99487 | recombinant PAFAH2, FP-rhodamine activity probe, fluorescence polarization | inhibition, % at 3.39 µM | hit rate 0.99% among 340,000 | AID 492956;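 active = inhibition above the mean over all tested compounds plus 3 SD, cut at about 30% in these data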;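 note: inhibitors block probe labeling of enzyme so polarization drops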
PAFAH1B3 inh – PAFAH1B3 (human) inhibition; Q15102; recombinant PAFAH1B3, FP-rhodamine probe, fluorescence polarization; inhibition, % at 3.39 µM; hit rate 0.28% among 340,000;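 active = inhibition above the screen-wide average of all tested compounds plus 3 SD, cut at about 25% in these data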
Target sequence (Q15102 whole entry, looked up): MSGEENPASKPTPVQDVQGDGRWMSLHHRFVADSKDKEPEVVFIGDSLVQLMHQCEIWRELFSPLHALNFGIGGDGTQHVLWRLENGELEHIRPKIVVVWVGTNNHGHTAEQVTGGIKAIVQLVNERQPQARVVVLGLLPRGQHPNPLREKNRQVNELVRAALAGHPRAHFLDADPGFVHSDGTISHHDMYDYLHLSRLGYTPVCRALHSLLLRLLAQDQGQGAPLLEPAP
pPAFAH inh – inhibitors of human plasma PAF acetylhydrolase (pPAFAH); recombinant pPAFAH, FP-rhodamine probe fluorescence polarization; Q13093; inhibition, % at 3.39 µM; hit rate 1.5% among 330,000; AID 463082;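 active = inhibition above the mean inhibition across the screen plus 3 SD, cut at about 25% in these data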;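 note: inhibitors block binding of the rhodamine activity-based probe so polarization drops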
Target sequence (Q13093 whole entry, looked up): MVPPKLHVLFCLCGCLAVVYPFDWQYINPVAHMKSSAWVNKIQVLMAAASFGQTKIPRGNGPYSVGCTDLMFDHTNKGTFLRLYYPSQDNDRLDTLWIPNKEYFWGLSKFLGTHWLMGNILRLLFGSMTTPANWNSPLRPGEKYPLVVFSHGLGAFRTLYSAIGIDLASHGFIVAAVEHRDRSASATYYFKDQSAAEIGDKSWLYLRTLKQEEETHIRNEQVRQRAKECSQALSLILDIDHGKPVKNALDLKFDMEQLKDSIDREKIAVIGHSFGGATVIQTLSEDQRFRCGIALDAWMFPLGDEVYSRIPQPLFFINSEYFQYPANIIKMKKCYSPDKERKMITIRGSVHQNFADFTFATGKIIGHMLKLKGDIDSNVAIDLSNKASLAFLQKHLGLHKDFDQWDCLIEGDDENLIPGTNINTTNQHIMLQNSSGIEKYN
pPAFAH confirm – confirmation of human plasma PAF acetylhydrolase (pPAFAH) inhibitors | shares compounds with pPAFAH inh | recombinant pPAFAH, FP-Rh probe fluorescence polarization | inhibition, % at 3.39 µM | hit rate 72% among 2,300 | AID 463230;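 active = mean inhibition of the triplicate above the hit cutoff set for the earlier primary screen, cut at about 25% in these data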
Hits are given with their value; . = inactive; / = no result shown. The list is not random: actives were taken first. Their share in the collection is about 4.8%.

SMILES	GRIN3A LBD mod	UCH37 DUB inh	PAFAH1B2 FP inh	PAFAH2 FP inh	PAFAH1B3 inh	pPAFAH inh	pPAFAH confirm
CC(=O)Nc1cccc(C)c1	.	.	.	.	.	.	/
O=C(NN=CC1CC=CCC1)c1ccccc1O (centres undefined)	/	.	/	/	/	/	/
CC(=O)c1c(OC(=O)c2ccccc2)c2ccccc2n1C	.	.	.	.	.	81.5	.
O=C(NCc1ccccc1)c1ccc2nc(-c3ccco3)c(-c3ccco3)nc2c1	.	.	.	.	.	71	58
O=[N+]([O-])c1ccc(Cl)c2c1C1C=CCC1C(c1ccccn1)N2 (centres undefined)	.	.	.	.	.	37	.
O=C(NN=Cc1ccccn1)c1ccccc1	/	.	/	/	/	/	/
CC(C)c1ccc(C=NNC(=O)c2nnn(-c3nonc3N)c2CN(C)C2CCCCC2)cc1	/	.	/	/	/	/	/
CCCOc1cccc(C(=O)NN=Cc2coc3ccccc3c2=O)c1	/	.	/	/	/	/	/
CC(Cn1nnc2ccccc21)=NNC(=O)c1cccc(Br)c1	/	.	/	/	/	/	/
COc1ccccc1Oc1ccc(NC(=O)c2ccccc2C)cc1	.	.	.	.	.	.	/
O=C(CCCCCNC(=O)c1ccccc1)NN=Cc1ccc(F)cc1	/	.	/	/	/	/	/
CCc1noc(C)c1C(=O)OCC(=O)NC(C)c1ccccc1 (centres undefined)	.	.	.	.	.	34.7	.
COc1ccc2ccc3ccc(OC)c(OC(C)=O)c3c2c1	.	/	.	.	.	/	/
Clc1nssc1=Nc1ccccc1	.	.	.	.	.	/	/
Cc1cccc2cc(C=NNC(=O)c3ccncc3)c(Cl)nc12	/	.	/	/	/	/	/
CCCCC1=CC2=CC(=O)C(C)(OC(=O)CC)C(=O)C2=CN1Cc1ccco1 (centres undefined)	.	.	.	.	.	.	/
N#CC1=C(N)Oc2cc(N)ccc2C1c1ccc(Cl)cc1 (centres undefined)	.	.	.	.	.	43	.
COc1ccccc1C=NNc1cn[nH]c(=O)c1Cl	/	.	/	/	/	/	/
CC(=O)c1ccc(NC(=O)c2ccc3nc(-c4ccco4)c(-c4ccco4)nc3c2)cc1	.	.	.	.	.	62	50
COc1ccc(O)c(C=NNC(=O)c2ccc(N3CCCC3=O)cc2)c1	/	.	/	/	/	/	/
COc1cc(/C=C/C=C2/CC/C(=C/C=C/c3ccc(O)c(OC)c3)C2=O)ccc1O	.	/	.	.	.	/	/
COC(=O)c1scc(C)c1NN=C(C)c1ccc(F)cc1F	/	.	/	/	/	/	/
CC(OC(=O)CCCN=C1NS(=O)(=O)c2ccccc21)C(=O)N(C)c1ccccc1 (centres undefined)	.	.	.	.	.	68	.
Cc1ccc(N=Nc2c(O)[nH]c(=O)[nH]c2=O)cc1S(=O)(=O)Nc1ccc(Br)cc1	.	.	.	.	.	76	.
COc1cccc2c1C(=O)c1c(O)c3c(c(O)c1C2=O)C[C@@](O)(C(=O)CO)C[C@@H]3O[C@H]1C[C@H](N)[C@@H](O)[C@H](C)O1	.	.	51	55	43	60	45
SMILES	GRIN3A LBD mod	UCH37 DUB inh	PAFAH1B2 FP inh	PAFAH2 FP inh	PAFAH1B3 inh	pPAFAH inh	pPAFAH confirm
Cc1ccc(S(=O)(=O)N=C(CSC(N)=O)Nc2ccccc2)cc1	/	.	/	/	/	/	/
C=CCNC(=O)C(=O)N/N=C/c1cccc(Br)c1	.	/	.	.	.	.	/
Cc1cc(C(=O)CSc2nc(N)cc(=O)[nH]2)c(C)n1-c1ccc(OC(F)F)cc1	.	.	.	.	.	59.6	70.6
Cc1c(C=NNC(=O)CNc2ccccc2)c2ccccn2c1C(=O)c1ccncc1	/	.	/	/	/	/	/
COc1ccc(CCn2c(C)cc(C(=O)CSc3nc(N)cc(=O)[nH]3)c2C)cc1	.	.	.	.	.	35.3	31.2
COc1ccccc1C=NNC(=O)COCC(=O)NN=Cc1ccccc1OC	/	.	/	/	/	/	/
CC(=NNC(=O)c1cccc(Cl)c1)C1C(=O)c2ccccc2C1=O	/	.	/	/	/	/	/
CCCOc1ccc(-c2c(C(=O)NN=Cc3ccccc3OCC)nnn2-c2nonc2N)cc1	/	.	/	/	/	/	/
CC(=NN=C(C)c1cccc(N)c1)c1cccc(N)c1	/	.	/	/	/	/	/
COc1ccc(OC)c(Nc2cc(-c3ccccc3)nc(N)n2)c1	.	.	/	/	/	43	37
Cc1ccc(N2NC(=O)/C(=C\c3cc4c(cc3[N+](=O)[O-])OCO4)C2=O)cc1C	.	.	.	50	.	48	.
S=C(Nc1ccc(N2CCOCC2)cc1)Nc1ccc2nc(-c3ccco3)c(-c3ccco3)nc2c1	.	.	.	.	.	43	.
CC(/C=C/c1ccco1)=NNC(=O)c1cccnc1	/	.	/	/	/	/	/
CC(C)(C)c1ccc(C=NNC(=S)NC2CCCCC2)cc1	/	.	/	/	/	/	/
COc1ccc(-c2cc(C(=O)NN=Cc3cccnc3)c3cc(C)cc(C)c3n2)cc1	/	.	/	/	/	/	/
N=C1C(c2ccccc2)=C(O)CN1c1cccc(S(=O)(=O)N2CCOCC2)c1	.	.	.	.	.	44	.
O=C(Cn1cnc([N+](=O)[O-])n1)c1ccc(O)c(O)c1	.	.	.	.	.	56	.
O=C(/C=C/c1ccc(O)c(O)c1)c1ccc(S(=O)(=O)N2CCCCCC2)cc1	22.5	.	.	.	.	50.2	88.7
O=C(NCc1ccccc1)c1cccc(COc2cc(Cl)ccc2Cl)c1	.	.	.	.	.	.	/
Cc1c(C(=O)NN=Cc2ccccn2)nnn1-c1nonc1N	/	.	/	/	/	/	/
CCOc1cc(C=NNC(=O)c2cc(-c3cccnc3)nc3ccccc23)ccc1O	/	.	/	/	/	/	/
Cc1nc(-c2cccc(S(=O)(=O)N3CCOCC3)c2)cs1	.	.	.	.	.	.	/
CCOc1cc(C=Nn2cnnc2)cc(Br)c1O	/	.	/	/	/	/	/
COc1ccc(C=NNC(=O)c2nc(-c3ccccc3)cc(-c3ccccc3)n2)cc1O	/	.	/	/	/	/	/
CCc1ccc(C2C(C#N)=C(N)Oc3cc(N)ccc32)cc1 (centres undefined)	.	.	.	.	.	59	.
SMILES	GRIN3A LBD mod	UCH37 DUB inh	PAFAH1B2 FP inh	PAFAH2 FP inh	PAFAH1B3 inh	pPAFAH inh	pPAFAH confirm
O=C(O)COc1cccc(/C=C2/SC(=S)N(Cc3ccccc3)C2=O)c1	.	.	.	.	.	40	33
N=C1C(c2ccccc2)=C(O)CN1c1cccc(S(N)(=O)=O)c1	.	.	.	.	.	.	/
COCc1cc(C)nc(OCC(=O)NN=Cc2ccc(-c3cc([N+](=O)[O-])ccc3C)o2)c1C#N	/	.	/	/	/	/	/
COCCCNC(=O)CC(=O)NN=Cc1ccc(SC)cc1	/	.	/	/	/	/	/
Cc1ccc(NS(=O)(=O)c2csc(C(N)=O)c2)c(C)c1	.	.	.	.	.	36.4	.
O=C(CCCCCN1C(=O)c2cccc3cccc(c23)C1=O)NCc1cccnc1	.	.	/	/	/	49	.

Screening results deposited in PubChem by several laboratories.
